Structures are written as SMILES. Calls of active or inactive are those of the source. The rule behind the calls is not given here.

Series [1] deals with AGS. The series can be described thus: Potentiation of TRAIL-induced cytotoxicity against human AGS cells assessed as reduction in cell viability at 10 to 40 uM measured after 24 hrs by FMCA method. The class given is functional, cell-based. Summed up: (§1)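 FMCA viability assay in TRAIL-resistant AGS cells or HEK293 cells (HEK293 in DMEM, 10% FBS, 1% penicillin-streptomycin). Cells are seeded at 6 × 10^3 per well, left 24 h at 37 °C in 5% CO2, then exposed to test sample at several doses with or without TRAIL (100 ng/mL) for 24 h. Cells are PBS-washed and given […] (10 μg/mL) in PBS for 1 h at 37 °C. Fluorescence is read at ex 485/em 538 nm. Means ± SD, n = 4; luteolin is the positive control and DMSO the negative control.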

Series [2] concerns AGS. The series can be described thus: Potentiation of TRAIL-induced cytotoxicity against human AGS cells assessed as reduction in cell viability at 10 to 30 uM measured after 24 hrs by FMCA method. It is filed as functional, cell-based. Summed up:
as §1

Series [3] deals with AGS. The series can be described thus: Induction of apoptosis in human AGS cells assessed as cleaved caspase8 level at 16 uM measured after 24 hrs by Western blot analysis relative to control. It is filed as functional. In outline: (§2)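 Western blot in AGS cells for cleaved caspases-3, -8 and -9. Cells are seeded for 24 h, then given compound at 16 μM, TRAIL (100 ng/mL), or both together for 24 h. Lysates are made in the Tris/Triton/deoxycholate lysis buffer with protease inhibitors and run on 12.5% SDS-PAGE. Proteins are transferred to PVDF, immunodetected with HRP secondary antibodies and read by ECL chemiluminescence.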

Series [4] has as its system AGS. The series can be described thus: Potentiation of TRAIL-induced apoptosis in human AGS cells assessed as increase in cleaved caspase3 level at 16 uM measured after 24 hrs by Western blot analysis. The class given is functional. In outline: as §2
Series [5] can be described thus: Downregulation of GSK-3beta protein expression in human AGS cells measured after 24 hrs by Western blot analysis. The class given is functional, cell-based. Summed up:
(§3)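 Western blot in AGS cells. Cells are seeded for 24 h and treated with compound at the indicated concentrations for 24 h. Lysis is in Tris·HCl (20 mM, pH 7.4), NaCl 150 mM, 0.5% Triton X-100, 0.5% deoxycholate, EDTA 10 mM, orthovanadate 1 mM, NaF 0.1 mM and protease inhibitors. Proteins are run on 12.5% SDS-PAGE and transferred to PVDF, blocked in 5% milk/TBST, probed with primary and then HRP secondary antibodies, and detected by ECL. β-Actin is the internal control.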

Series [6] in a line: Upregulation of Fas protein expression in human AGS cells measured after 24 hrs by Western blot analysis. The class given is functional, cell-based. Summed up:
as §3

Series [7] in a line: Upregulation of Bax protein expression in human AGS cells at 8 to 24 uM measured after 24 hrs by Western blot analysis. The class given is functional, cell-based. Summed up:
as §3

Series [8] has as its system AGS. The series can be described thus: Potentiation of TRAIL-induced apoptosis in human AGS cells assessed as increase in cleaved caspase8 level at 16 uM measured after 24 hrs by Western blot analysis. It is filed as functional. In outline:
as §2

Series [9] in a line: Downregulation of Bcl2 protein expression in human AGS cells measured after 24 hrs by Western blot analysis. It is filed as functional, cell-based. In outline:
as §3

A short description of series [10]: Downregulation of c-FLIP expression in human AGS cells at 8 to 24 uM measured after 24 hrs by Western blot analysis. It is filed as functional, cell-based. Summed up: as §3
A short description of series [11]: Upregulation of CHOP expression in human AGS cells measured after 24 hrs by Western blot analysis. The class given is functional, cell-based. Summed up: as §3
Series [12] is described as follows: Upregulation of cleaved caspase-8 expression in human AGS cells at 8 to 24 uM measured after 24 hrs by Western blot analysis. The class given is functional, cell-based. In outline:
as §3

Series [13] deals with AGS. The series can be described thus: Potentiation of TRAIL-induced apoptosis in human AGS cells assessed as increase in cleaved caspase9 level at 16 uM measured after 24 hrs by Western blot analysis. It is filed as functional. Summed up: as §2
Series [14] is described as follows: Upregulation of cleaved caspase3 expression in human AGS cells at 8 to 24 uM measured after 24 hrs by Western blot analysis. The class given is functional, cell-based. In outline: as §3
Series [15] has as its system AGS. The series can be described thus: Induction of apoptosis in human AGS cells assessed as cleaved caspase3 level at 16 uM measured after 24 hrs by Western blot analysis relative to control. The class given is functional. Summed up: as §2
The nature of series [16]: Cytotoxicity against HEK293 cells assessed as reduction in cell viability up to 30 uM measured after 24 hrs in presence of TRIAL by FMCA method. The class given is toxicity, cell-based. The note with it: human, hek293, 24 h. In outline: as §1
Series [17] relates to AGS. As to the kind of experiment: Potentiation of TRAIL-induced cytotoxicity in human AGS cells assessed as reduction in cell viability at 5 to 25 uM measured after 24 hrs by FMCA method. It is filed as functional, cell-based. Summed up:
as §1

Series [18] in a line: Upregulation of p53 protein expression in human AGS cells measured after 24 hrs by Western blot analysis. It is filed as functional, cell-based. Summed up:
as §3

Series [19] can be described thus: Upregulation of DR4 protein expression in human AGS cells measured after 24 hrs by Western blot analysis. The class given is functional, cell-based. In outline:
as §3

For series [20], the system named is AGS. The series can be described thus: Induction of apoptosis in human AGS cells assessed as cleaved caspase9 level at 16 uM measured after 24 hrs by Western blot analysis relative to control. The class given is functional. In outline:
as §2

A short description of series [21]: Upregulation of DR5 protein expression in human AGS cells measured after 24 hrs by Western blot analysis. It is filed as functional, cell-based. In outline: as §3
Series [22] is described as follows: Upregulation of cleaved caspase9 expression in human AGS cells at 8 to 24 uM measured after 24 hrs by Western blot analysis. It is filed as functional, cell-based. In outline: as §3
Series [23] has as its system AGS. As to the kind of experiment: Potentiation of TRAIL-induced cytotoxicity against human AGS cells assessed as reduction in cell viability at 5 to 30 uM measured after 24 hrs by FMCA method. The class given is functional, cell-based. In outline:
as §1

The subject of series [24] is AGS. As to the kind of experiment: Potentiation of TRAIL-induced cytotoxicity against human AGS cells assessed as reduction in cell viability at 20 to 60 uM measured after 24 hrs by FMCA method. The class given is functional, cell-based. In outline:
as §1

Series [25] has as its system AGS. As to the kind of experiment: Potentiation of TRAIL-induced cytotoxicity against human AGS cells assessed as reduction in cell viability at 10 to 50 uM measured after 24 hrs by FMCA method. It is filed as functional, cell-based. In outline: as §1
In series [26] the test system is AGS. As to the kind of experiment: Potentiation of TRAIL-induced cytotoxicity against human AGS cells assessed as reduction in cell viability at 20 to 80 uM measured after 24 hrs by FMCA method. The class given is functional, cell-based. Summed up:
as §1

Series [27] deals with AGS. The series can be described thus: Potentiation of TRAIL-induced cytotoxicity against human AGS cells assessed as reduction in cell viability at 40 to 120 uM measured after 24 hrs by FMCA method. The class given is functional, cell-based. In outline:
as §1

As to `C=C[C@]1(C)C=C2C[C@@H](OC(C)=O)[C@H]3C(C)(C)CCC(=O)[C@]3(C)[C@@]2(O)CC1`, in the series on AGS [1], the result was Active.

As for `C=C[C@]1(C)C=C2C[C@@H](O)[C@H]3C(C)(C)CCC(=O)[C@]3(C)[C@@]2(O)CC1`, the result in the series on AGS [1] was Active.

`C=C[C@@]1(C)CCC2=C([C@H]1OC)[C@H](OC)[C@@H](O)[C@H]1C(C)(C)CCC[C@]21C`: the outcome in the series with AGS [1] was Active.

For the compound `C=C[C@]1(C)C=C2[C@@H](O)C[C@H]3C(C)(C)CCC[C@]3(C)[C@@]2(O)[C@H](O)C1`, in the series on AGS [2], the outcome was Active.

Take `C=C[C@]1(C)C=C2C[C@@H](OC(C)=O)[C@H]3C(C)(C)CC[C@H](O)[C@]3(C)[C@@]2(O)CC1`: the Activity with AGS [3] is 0%; in the series with AGS [4], 68%; in [5], “Dose-dependent effect”; in series [6] it was “Dose-dependent effect”; in the series with AGS [8], 65%; in [9], “Dose-dependent effect”. Besides, the Activity entry is “Dose-dependent effect” in [11]; 75% with AGS [13]; 0% in the series on AGS [15]; “Non-Toxic” in series [16]; “Dose-dependent effect” in [18]; “Dose-dependent effect” in series [19]. Besides, the values for the Activity (in the series with AGS [20]; in series [21]) were 15% and “Dose-dependent effect”, respectively. For the same compound, the outcome (in series [7]; in series [10]; in [12]; in [14]; in the series with AGS [17]; in series [22]) was Active.

As for `C=C[C@@]1(C)C=C2CC[C@H]3C(C)(C)CC[C@H](O)[C@]3(C)[C@H]2[C@H](O)C1`, in the series on AGS [2], the outcome was Active.

`C=C[C@]1(C)C=C2[C@H](O)[C@@H](OC(C)=O)[C@H]3C(C)(C)CCC[C@]3(C)[C@@]2(O)CC1`: the result with AGS [2] was Active.

Take `C=C[C@]1(C)C=C2CC[C@H]3C(C)(C)CC[C@H](O)[C@]3(C)[C@@]2(O)CC1`: the result with AGS [23] was Active.

On to `C=C[C@]1(C)C=C2[C@H](O)C[C@H]3C(C)(C)CC[C@H](O)[C@]3(C)[C@@]2(O)CC1`, for which, in the series on AGS [24], the outcome was Active.

Turning to `C=C[C@]1(C)C=C2[C@H](O)[C@@H](OC(C)=O)[C@H]3C(C)(C)CC[C@H](O)[C@]3(C)[C@@]2(O)CC1`, the outcome in the series with AGS [2] was Active.

`C=C[C@@]1(C)CCC2=C([C@H](O)[C@@H](O)[C@H]3C(C)(C)CCC[C@]23C)[C@@H]1OC`: the outcome with AGS [24] was Active.

Take `C=C[C@@]1(C)CCC2=C(C[C@@H](O)[C@H]3C(C)(C)CCC[C@]23C)[C@H]1O`: the outcome in the series on AGS [25] was Active.

In the case of `CC1=C[C@@H](O)[C@H](C(C)C)CC1=O`, the result in the series on AGS [26] was Active.

As for `C=C[C@]1(C)C=C2CC[C@H]3C(C)(C)C[C@H](O)[C@H](O)[C@]3(C)[C@H]2CC1`, in the series with AGS [2], the result was Active.

In the case of `C=C[C@@]1(C)CCC2=C(C[C@@H](O)[C@H]3C(C)(C)CC[C@H](O)[C@]23C)C1=O`, the result in the series on AGS [26] was Active.

On to `C=C[C@@]1(C)CCC2=C([C@H](OC)[C@@H](O)[C@H]3C(C)(C)CCC[C@]23C)[C@@H]1OC`, for which, in the series on AGS [2], the outcome was Active.

For `C=C[C@]1(C)C=C2C[C@@H](O)[C@H]3C(C)(C)CC[C@H](O)[C@]3(C)[C@@]2(O)CC1`, the outcome with AGS [27] was Active.

As to `C=C[C@]1(C)C=C2C[C@@H](O)[C@H]3C(C)(C)[C@H](O)C[C@H](O)[C@]3(C)[C@H]2CC1`, the result in the series on AGS [25] was Active.
